From ChEMBL document CHEMBL4196198, “Terpenoids from Euphorbia pedroi as Multidrug-Resistance Reversers” (J Nat Prod, 2018)

Columns and labels:
L5178Y [1] = assay: Antiproliferative activity against mouse L5178Y cells after 72 hrs by MTT assay; type: cell-based
Outline: (§1)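 L5178Y-PAR and ABCB1-transfected L5178Y-MDR cells seeded at 6 × 10^3 per well. Compounds tested in 2-fold serial dilutions for 72 h. MTT in PBS was added for 4 h, then SDS (10% in 0.01 M HCl) overnight at 37 °C. OD read at 550 nm (reference 630 nm), in quadruplicate. IC50 fitted from dose–inhibition curves; mean ± SD.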

L5178Y [2] = assay: Antiproliferative activity against mouse L5178Y cells harboring human ABCB1 after 72 hrs by MTT assay; type: ADME, cell-based; outline: as §1
[3] = target: T1, ATP-dependent translocase ABCB1 (Homo sapiens, UniProt P08183); assay: Modulation of human ABCB1 expressed in mouse L5178Y cells assessed as potentiation of doxorubicin-induced cytotoxicity by measuring combination index at ED50 measured after 48 hrs by MTT assay; type: cell-based
T1 sequence (P08183 whole entry): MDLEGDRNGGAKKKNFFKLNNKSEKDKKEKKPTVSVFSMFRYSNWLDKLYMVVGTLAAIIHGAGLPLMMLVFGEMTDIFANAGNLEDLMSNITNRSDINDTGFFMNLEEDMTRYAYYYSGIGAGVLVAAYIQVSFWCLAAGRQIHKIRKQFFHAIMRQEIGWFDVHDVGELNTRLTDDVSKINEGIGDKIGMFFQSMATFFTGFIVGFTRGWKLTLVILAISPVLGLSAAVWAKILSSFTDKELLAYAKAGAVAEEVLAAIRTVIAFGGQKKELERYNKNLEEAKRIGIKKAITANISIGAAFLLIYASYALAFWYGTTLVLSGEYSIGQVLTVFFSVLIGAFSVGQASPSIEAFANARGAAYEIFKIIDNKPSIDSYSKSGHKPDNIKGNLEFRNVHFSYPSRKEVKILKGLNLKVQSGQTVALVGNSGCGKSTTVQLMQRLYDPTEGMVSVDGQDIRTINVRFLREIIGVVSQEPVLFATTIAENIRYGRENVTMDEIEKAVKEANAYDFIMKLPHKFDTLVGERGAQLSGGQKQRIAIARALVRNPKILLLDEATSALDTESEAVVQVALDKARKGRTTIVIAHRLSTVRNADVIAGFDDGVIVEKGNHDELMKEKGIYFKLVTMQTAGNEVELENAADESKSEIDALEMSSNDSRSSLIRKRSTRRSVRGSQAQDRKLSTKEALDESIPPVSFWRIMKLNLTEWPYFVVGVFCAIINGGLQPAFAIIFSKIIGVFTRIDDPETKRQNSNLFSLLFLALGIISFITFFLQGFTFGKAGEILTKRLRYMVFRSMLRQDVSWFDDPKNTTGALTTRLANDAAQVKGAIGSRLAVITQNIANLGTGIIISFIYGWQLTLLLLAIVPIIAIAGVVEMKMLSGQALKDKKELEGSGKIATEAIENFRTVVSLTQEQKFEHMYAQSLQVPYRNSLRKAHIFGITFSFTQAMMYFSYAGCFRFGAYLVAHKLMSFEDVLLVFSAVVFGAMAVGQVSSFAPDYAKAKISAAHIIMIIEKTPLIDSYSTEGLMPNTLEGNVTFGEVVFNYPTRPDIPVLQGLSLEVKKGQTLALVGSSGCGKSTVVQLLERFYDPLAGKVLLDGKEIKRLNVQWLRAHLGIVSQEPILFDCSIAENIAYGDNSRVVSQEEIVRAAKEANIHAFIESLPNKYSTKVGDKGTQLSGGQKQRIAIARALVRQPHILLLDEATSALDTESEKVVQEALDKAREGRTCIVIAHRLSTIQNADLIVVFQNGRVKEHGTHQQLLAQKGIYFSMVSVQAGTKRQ
Outline: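 Checkerboard in L5178Y-MDR cells: doxorubicin diluted 14.7–0.1 μM along one axis, modulator diluted from 2-fold its IC50 along the other, at fixed ratios. Cells at 2 × 10^5/mL, 48 h, MTT read-out. Dose–response curves fitted by Chou median-effect equation, keeping only r > 0.90. CI at 50% inhibition given as mean ± SD of three CI values from different drug ratios.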

[4] = target: T1, ATP-dependent translocase ABCB1; assay: Modulation of human ABCB1 expressed in mouse L5178Y cells assessed as fluorescence activity ratio at 2 uM pretreated for 10 mins followed by rhodamine 123 addition and measured after 20 mins by flow cytometry (reference value: 1.01); type: cell-based
[5] = target: T1, ATP-dependent translocase ABCB1; assay: Modulation of human ABCB1 expressed in mouse L5178Y cells assessed as fluorescence activity ratio at 20 uM pretreated for 10 mins followed by rhodamine 123 addition and measured after 20 mins by flow cytometry (reference value: 1.01); type: cell-based
MRC5 = assay: Cytotoxicity against human MRC5 cells after 24 hrs by MTT assay; type: cell-based; settings: MRC5, 24 h
Outline: (§2)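 Cells seeded at 1 × 10^4 per well, with adherent lines detached by trypsin-EDTA and allowed 4 h attachment at 37 °C, 5% CO2. Compounds in 2-fold serial dilutions for 24 h. MTT for 4 h, SDS/HCl solubilization overnight, OD 550 nm (ref 630 nm) in quadruplicate. Percent growth inhibition calculated vs cell and medium controls; IC50 from fitted curves.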

COLO 205 = assay: Cytotoxicity against human COLO205 cells after 24 hrs by MTT assay; type: cell-based; settings: COLO 205, 24 h; outline: as §2
NIH3T3 = assay: Cytotoxicity against mouse NIH/3T3 cells after 24 hrs by MTT assay; type: cell-based; settings: NIH3T3, 24 h; outline: as §2
COLO 320 = assay: Cytotoxicity against human COLO320 cells after 24 hrs by MTT assay; type: cell-based; settings: COLO 320, 24 h; outline: as §2
[6] = target: T1, ATP-dependent translocase ABCB1; assay: Modulation of ABCB1 (unknown origin) expressed in human COLO320 cells co-expressing LRP assessed as fluorescence activity ratio at 2 uM pretreated for 10 mins followed by rhodamine 123 addition and measured after 20 mins by flow cytometry (reference value: 0.79); type: cell-based
[7] = target: T1, ATP-dependent translocase ABCB1; assay: Modulation of ABCB1 (unknown origin) expressed in human COLO320 cells co-expressing LRP assessed as fluorescence activity ratio at 20 uM pretreated for 10 mins followed by rhodamine 123 addition and measured after 20 mins by flow cytometry (reference value: 0.79); type: cell-based
[8] = target: T1, ATP-dependent translocase ABCB1; assay: Modulation of ABCB1 (unknown origin) expressed in human COLO320 cells co-expressing LRP assessed as fluorescence activity ratio at 0.2 uM pretreated for 10 mins followed by rhodamine 123 addition and measured after 20 mins by flow cytometry (reference value: 0.79); type: cell-based
[9] = target: T1, ATP-dependent translocase ABCB1; assay: Modulation of human ABCB1 expressed in mouse L5178Y cells assessed as fluorescence activity ratio at 0.2 uM pretreated for 10 mins followed by rhodamine 123 addition and measured after 20 mins by flow cytometry (reference value: 1.01); type: cell-based

Row | Compound | Ratio [4] | Ratio [5] | Ratio [6] | Ratio [7] | Ratio [8] | Ratio [9] | IC50 (L5178Y [1]) [µM] | IC50 (L5178Y [2]) [µM] | CI [3] | IC50 (MRC5) [µM] | IC50 (COLO 205) [µM] | IC50 (NIH3T3) [µM] | IC50 (COLO 320) [µM]
1 | CC1=C2C=C3CC[C@@H]4C(C)(C)/C(=N/OC(=O)c5ccco5)CC[C@@]4(C)[C@@H]3C[C@H]2OC1=O | 2.1 | 40.69 |  |  |  |  | > 10 | > 10 | 0.454 |  |  |  | 
2 | C=C(C)[C@H](O)CC[C@@H](C)[C@H]1CC[C@@]2(C)[C@@H]3CC[C@H]4C(C)(C)[C@@H](O)CC[C@@]45C[C@@]35CC[C@]12C | 5.91 | 43.58 | 0.77 | 5.91 |  |  | > 10 | > 10 |  | > 10 | > 10 | > 10 | > 10
3 | CC1(C)CC[C@]2(C(=O)O)CC[C@]3(C)C(=CC[C@@H]4[C@@]5(C)CC[C@H](O)C(C)(C)[C@@H]5CC[C@]43C)[C@@H]2C1 [OLEANOLIC_ACID] | 1.06 | 1.7 | 2.1 | 4.71 |  |  | > 10 | > 10 |  | > 10 | > 10 | > 10 | > 10
4 | CC[C@H](CC[C@@H](C)[C@H]1CC[C@H]2[C@@H]3CCC4=CC(=O)CC[C@]4(C)[C@H]3CC[C@]12C)C(C)C | 2.51 | 22.56 | 0.97 | 1.34 |  |  | > 10 | > 10 |  | > 10 | > 10 | > 10 | > 10
5 | C=C(CC[C@@H](C)[C@H]1CC[C@@]2(C)C3=C(C(=O)C[C@]12C)[C@@]1(C)CC[C@H](O)[C@@H](C)[C@@H]1CC3=O)C(C)C | 6.14 | 30.68 | 1.09 | 1.84 |  |  | > 10 | > 10 |  | > 10 | > 10 | > 10 | > 10
6 | CC1=C2C=C3CC[C@@H]4C(C)(C)/C(=N/OC(=O)c5ccccc5)CC[C@@]4(C)[C@@H]3C[C@H]2OC1=O | 5.78 | 56.37 |  |  |  |  | > 10 | > 10 | 0.152 |  |  |  | 
7 | C=C(CC[C@@H](C)[C@H]1CC[C@@]2(C)C(=O)[C@@]3(CC[C@]12C)[C@@H](O)C[C@H]1[C@H](C)[C@@H](O)CC[C@@]13C)C(C)C | 54.38 | 96.02 | 2.27 | 8 | 1.68 | 43.75 | > 10 | > 10 | 0.872 | > 10 | > 10 | > 10 | > 10
8 | C[C@H](C/C=C/C(C)(C)O)[C@H]1CC[C@@]2(C)[C@@H]3CC[C@H]4C(C)(C)[C@@H](O)CC[C@@]45C[C@@]35CC[C@]12C | 10.68 | 67.05 | 1.26 | 3.45 |  |  | > 10 | > 10 |  | > 10 | > 10 | > 10 | > 10

Now from value to molecule, other results behind:

Row | Ratio [4] | Ratio [5] | Ratio [6] | Ratio [7] | Ratio [8] | Ratio [9] | Compound | IC50 (L5178Y [1]) [µM] | IC50 (L5178Y [2]) [µM] | CI [3] | IC50 (MRC5) [µM] | IC50 (COLO 205) [µM] | IC50 (NIH3T3) [µM] | IC50 (COLO 320) [µM]
9 | 1.7 | 8.18 | 1.73 | 6.78 |  |  | CC1=C2C=C3CC[C@@H]4C(C)(C)[C@@H](O)CC[C@@]4(C)[C@@H]3C[C@H]2OC1=O [HELIOSCOPINOLIDE B] | > 10 | > 10 | 0.652 | > 10 | > 10 | > 10 | > 10
10 | 1.36 | 10.38 |  |  |  |  | CCCC(=O)O/N=C1\CC[C@@]2(C)[C@@H]3C[C@H]4OC(=O)C(C)=C4C=C3CC[C@@H]2C1(C)C | > 10 | > 10 | 0.387 |  |  |  | 
11 | 1.84 | 10.23 | 0.44 | 0.98 |  |  | CC1=C2C=C3CC[C@@H]4C(C)(C)C(=O)CC[C@@]4(C)[C@@H]3C[C@H]2OC1=O [HELIOSCOPINOLIDE E] | > 10 | > 10 | 0.367 | > 10 | > 10 | > 10 | > 10
12 | 1.09 | 7.09 |  |  |  |  | CC1=C2C=C3CC[C@@H]4C(C)(C)/C(=N/OC(=O)c5cccs5)CC[C@@]4(C)[C@@H]3C[C@H]2OC1=O | > 10 | > 10 | 0.324 |  |  |  | 
13 | 3.02 | 38.64 |  |  |  |  | CC(=O)O/N=C1\CC[C@@]2(C)[C@@H]3C[C@H]4OC(=O)C(C)=C4C=C3CC[C@@H]2C1(C)C | > 10 | > 10 | 0.501 |  |  |  | 
14 | 0.96 | 4.88 |  |  |  |  | CC1=C2C=C3CC[C@@H]4C(C)(C)/C(=N/O)CC[C@@]4(C)[C@@H]3C[C@H]2OC1=O | > 10 | > 10 | 0.477 |  |  |  | 
